Test results as given in ChEMBL document CHEMBL1149770, “Synthesis and antimicrobial studies of novel dichlorofluorophenyl containing aminotriazolothiadiazines” (2008).
Values after ≈ are worked out from the molar mass of the structure shown.

Legend:
[1] = system: Staphylococcus aureus; assay: Antibacterial activity against Staphylococcus aureus ATCC 25923 after 24 hrs by broth dilution technique; type: functional; details: ATCC 25923, 24 h
Method in brief: (§1)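 MIC by broth dilution in nutrient broth with logarithmic serial twofold dilutions of compound. Inoculum approx. 5×10^5 c.f.u actively dividing bacteria. Incubated 24 h at 37 °C, growth monitored visually and spectrophotometrically. MIC taken as the lowest concentration (highest dilution) arresting growth. Ciprofloxacin reference.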

[2] = system: Escherichia coli; assay: Antibacterial activity against Escherichia coli ATCC 25922 after 24 hrs by broth dilution technique; type: functional; details: ATCC 25922, 24 h; method in brief: as §1
[3] = system: Pseudomonas aeruginosa; assay: Antibacterial activity against Pseudomonas aeruginosa ATCC 27853 after 24 hrs by broth dilution technique; type: functional; details: ATCC 27853, 24 h; method in brief: as §1
[4] = system: Klebsiella pneumoniae; assay: Antibacterial activity against Klebsiella pneumoniae after 24 hrs by broth dilution technique; type: functional; method in brief: as §1
[5] = system: Candida albicans; assay: Antifungal activity against Candida albicans after 48 hrs […]; type: functional
[6] = system: Aspergillus flavus; assay: Antifungal activity against Aspergillus flavus after 48 hrs […]; type: functional
[7] = system: Aspergillus fumigatus; assay: Antifungal activity against Aspergillus fumigatus after 48 hrs […]; type: functional
[8] = system: Trichophyton mentagrophytes; assay: Antifungal activity against Trichophyton mentagrophytes after 48 hrs […]; type: functional
[9] = system: Talaromyces marneffei; assay: Antifungal activity against Penicillium marneffei after 48 hrs […]; type: functional
[10] = system: Pseudomonas aeruginosa; assay: Antibacterial activity against Pseudomonas aeruginosa ATCC 27853 assessed as inhibition zone diameter after 24 hrs […]; type: functional
Method in brief: (§2)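 Disc diffusion on nutrient agar. Inoculum 1-2 × 10^7 c.f.u/ml (0.5 McFarland) spread over the plate surface. Sterile 6.25 mm filter-paper discs soaked in a known concentration of compound. Solvent and growth controls included. Plates incubated inverted 24 h at 37 °C, then inhibition zone diameter measured in mm. Ciprofloxacin reference.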

[11] = system: Klebsiella pneumoniae; assay: Antibacterial activity against Klebsiella pneumoniae assessed as inhibition zone diameter after 24 hrs […]; type: functional; method in brief: as §2
[12] = system: Aspergillus fumigatus; assay: Antifungal activity against Aspergillus fumigatus assessed as inhibition zone diameter […] by agar dilution method; type: functional
Method in brief: (§3)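 Compounds in DMSO placed in punched wells on Sabouraud agar (peptone, glucose, agar, pH 5.7) lawned with saline spore suspension. Plates pre-dried 1 h at 37 °C. Controls in triplicate, incubation at 37 °C for 3-4 days, then inhibition zone diameter read in mm. Amphotericin B reference.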

[13] = system: Trichophyton mentagrophytes; assay: Antifungal activity against Trichophyton mentagrophytes assessed as inhibition zone diameter […] by agar dilution method; type: functional; method in brief: as §3
[14] = system: Talaromyces marneffei; assay: Antifungal activity against Penicillium marneffei assessed as inhibition zone diameter […] by agar dilution method; type: functional; method in brief: as §3
[15] = system: Streptococcus pyogenes; assay: Antibacterial activity against Streptococcus pyogenes after 24 hrs by broth dilution technique; type: functional; method in brief: as §1
[16] = system: Candida albicans; assay: Antifungal activity against Candida albicans assessed as inhibition zone diameter […] by agar dilution method; type: functional; method in brief: as §3
[17] = system: Streptococcus pyogenes; assay: Antibacterial activity against Streptococcus pyogenes assessed as inhibition zone diameter after 24 hrs by disc diffusion method
[18] = system: Staphylococcus aureus; assay: Antibacterial activity against Staphylococcus aureus ATCC 25923 assessed as inhibition zone diameter after 24 hrs […]; type: functional; method in brief: as §2
[19] = system: Aspergillus flavus; assay: Antifungal activity against Aspergillus flavus assessed as inhibition zone diameter […] by agar dilution method; type: functional; method in brief: as §3

| SMILES | MIC [1] | MIC [2] | MIC [3] | MIC [4] | MIC [5] | MIC [6] | MIC [7] | MIC [8] | MIC [9] | inhibition zone (IZ) [10] | inhibition zone (IZ) [11] | inhibition zone (IZ) [12] | inhibition zone (IZ) [13] | inhibition zone (IZ) [14] | MIC [15] | inhibition zone (IZ) [16] | inhibition zone (IZ) [17] | inhibition zone (IZ) [18] | inhibition zone (IZ) [19] |
| --- | --- | --- | --- | --- | --- | --- | --- | --- | --- | --- | --- | --- | --- | --- | --- | --- | --- | --- | --- |
| CCOc1ccc(NC(=O)CSc2nnc(-c3cc(F)c(Cl)cc3Cl)n2N)cc1 | > 100 mg/L | > 100 mg/L | > 100 mg/L | > 100 mg/L | > 100 mg/L | > 100 mg/L | > 100 mg/L | > 100 mg/L | > 100 mg/L | – | – | – | – | – | – | – | – | – | – |
| Nn1c(SCC(=O)Nc2cccc(Cl)c2Cl)nnc1-c1cc(F)c(Cl)cc1Cl | > 100 mg/L | > 100 mg/L | > 100 mg/L | > 100 mg/L | > 100 mg/L | > 100 mg/L | > 100 mg/L | > 100 mg/L | > 100 mg/L | – | – | – | – | – | – | – | – | – | – |
| Cc1cccc(C)c1NC(=O)CSc1nnc(-c2cc(F)c(Cl)cc2Cl)n1N | > 100 mg/L | > 100 mg/L | > 100 mg/L | > 100 mg/L | > 100 mg/L | > 100 mg/L | > 100 mg/L | > 100 mg/L | > 100 mg/L | – | – | – | – | – | – | – | – | – | – |
| Fc1cc(-c2nnc3n2N=C(Nc2cccc(Cl)c2Cl)CS3)c(Cl)cc1Cl | > 100 mg/L | 12.5 mg/L (≈ 27 µM) | 12.5 mg/L (≈ 27 µM) | 12.5 mg/L (≈ 27 µM) | > 100 mg/L | > 100 mg/L | 12.5 mg/L (≈ 27 µM) | 25 mg/L (≈ 54 µM) | 12.5 mg/L (≈ 27 µM) | 17 mm | 14 mm | 11 mm | 8 mm | 12 mm | – | – | – | – | – |
| Fc1cc(-c2nnc3n2N=C(Nc2c(Cl)cccc2Cl)CS3)c(Cl)cc1Cl | > 100 mg/L | 25 mg/L (≈ 54 µM) | > 100 mg/L | > 100 mg/L | 6.25 mg/L (≈ 13.5 µM) | > 100 mg/L | 25 mg/L (≈ 54 µM) | 12.5 mg/L (≈ 27 µM) | 25 mg/L (≈ 54 µM) | – | – | 10 mm | 12 mm | 10 mm | 12.5 mg/L (≈ 27 µM) | 18 mm | 15 mm | – | – |
| Cc1cccc(NC2=Nn3c(nnc3-c3cc(F)c(Cl)cc3Cl)SC2)c1C | 6.25 mg/L (≈ 14.8 µM) | 12.5 mg/L (≈ 29.6 µM) | 25 mg/L (≈ 59.2 µM) | 6.25 mg/L (≈ 14.8 µM) | 25 mg/L (≈ 59.2 µM) | > 100 mg/L | 12.5 mg/L (≈ 29.6 µM) | > 100 mg/L | 6.25 mg/L (≈ 14.8 µM) | 12 mm | 19 mm | 16 mm | – | 18 mm | 25 mg/L (≈ 59.2 µM) | 10 mm | 10 mm | 25 mm | – |
| Cc1cc(C)c(NC(=O)CSc2nnc(-c3cc(F)c(Cl)cc3Cl)n2N)c(C)c1 | > 100 mg/L | > 100 mg/L | > 100 mg/L | > 100 mg/L | 12.5 mg/L (≈ 27.5 µM) | 6.25 mg/L (≈ 13.8 µM) | 12.5 mg/L (≈ 27.5 µM) | 6.25 mg/L (≈ 13.8 µM) | 12.5 mg/L (≈ 27.5 µM) | – | – | 15 mm | 17 mm | 13 mm | – | 11 mm | – | – | 23 mm |
| Nn1c(SCC(=O)Nc2ccc(Cl)cc2Cl)nnc1-c1cc(F)c(Cl)cc1Cl | > 100 mg/L | > 100 mg/L | > 100 mg/L | > 100 mg/L | > 100 mg/L | > 100 mg/L | > 100 mg/L | > 100 mg/L | > 100 mg/L | – | – | – | – | – | – | – | – | – | – |
| Cc1cc(C)c(NC2=Nn3c(nnc3-c3cc(F)c(Cl)cc3Cl)SC2)c(C)c1 | 6.25 mg/L (≈ 14.3 µM) | 12.5 mg/L (≈ 28.6 µM) | 25 mg/L (≈ 57.3 µM) | 25 mg/L (≈ 57.3 µM) | 12.5 mg/L (≈ 28.6 µM) | > 100 mg/L | > 100 mg/L | 12.5 mg/L (≈ 28.6 µM) | 12.5 mg/L (≈ 28.6 µM) | 16 mm | 8 mm | – | 14 mm | 11 mm | 12.5 mg/L (≈ 28.6 µM) | 13 mm | 15 mm | 23 mm | – |
| COc1ccc(NC(=O)CSc2nnc(-c3cc(F)c(Cl)cc3Cl)n2N)cc1 | 6.25 mg/L (≈ 14.1 µM) | 6.25 mg/L (≈ 14.1 µM) | 6.25 mg/L (≈ 14.1 µM) | 6.25 mg/L (≈ 14.1 µM) | > 100 mg/L | > 100 mg/L | > 100 mg/L | > 100 mg/L | > 100 mg/L | 32 mm | 21 mm | – | – | – | 6.25 mg/L (≈ 14.1 µM) | – | 23 mm | 24 mm | – |
| Fc1ccc(NC2=Nn3c(nnc3-c3cc(F)c(Cl)cc3Cl)SC2)cc1 | 12.5 mg/L (≈ 30.3 µM) | 6.25 mg/L (≈ 15.2 µM) | 12.5 mg/L (≈ 30.3 µM) | 12.5 mg/L (≈ 30.3 µM) | 12.5 mg/L (≈ 30.3 µM) | > 100 mg/L | 25 mg/L (≈ 60.6 µM) | 6.25 mg/L (≈ 15.2 µM) | 6.25 mg/L (≈ 15.2 µM) | 24 mm | 16 mm | 6 mm | 18 mm | 19 mm | 6.25 mg/L (≈ 15.2 µM) | 14 mm | 22 mm | 15 mm | – |
| Fc1ccc(NC2=Nn3c(nnc3-c3cc(F)c(Cl)cc3Cl)SC2)cc1Cl | > 100 mg/L | 6.25 mg/L (≈ 14 µM) | 12.5 mg/L (≈ 28 µM) | 12.5 mg/L (≈ 28 µM) | > 100 mg/L | > 100 mg/L | > 100 mg/L | 25 mg/L (≈ 56 µM) | 12.5 mg/L (≈ 28 µM) | 20 mm | 11 mm | – | 10 mm | 16 mm | 6.25 mg/L (≈ 14 µM) | – | 18 mm | – | – |
| C[C@@H]1[C@H](O)[C@@H](C)/C=C/C=C/C=C/C=C/C=C/C=C/C=C/[C@H](O[C@@H]2O[C@H](C)[C@@H](O)[C@H](N)[C@@H]2O)C[C@@H]2O[C@](O)(C[C@@H](O)C[C@@H](O)[C@H](O)CC[C@@H](O)C[C@@H](O)CC(=O)O[C@H]1C)C[C@H](O)[C@H]2C(=O)O [AMPHOTERICIN B] | – | – | – | – | 6.25 mg/L (≈ 6.76 µM) | 6.25 mg/L (≈ 6.76 µM) | 6.25 mg/L (≈ 6.76 µM) | 6.25 mg/L (≈ 6.76 µM) | 6.25 mg/L (≈ 6.76 µM) | – | – | 22 mm | 19 mm | 23 mm | – | 20 mm | – | – | 25 mm |
| O=C(O)c1cn(C2CC2)c2cc(N3CCNCC3)c(F)cc2c1=O [CIPROFLOXACIN] | – | – | – | 6.25 mg/L (≈ 18.9 µM) | – | – | – | – | – | 33 mm | 22 mm | – | – | – | 6.25 mg/L (≈ 18.9 µM) | – | 25 mm | 25 mm | – |
